CYP2C19 act = increases human CYP2C19 enzyme activity | activation factor at 5 µM | 96,000 tested, under 10 active | recombinant CYP2C19, luciferin-H EGE luminescence; stronger effect = higher value; 0 = fully inhibited enzyme, 1 = untreated enzyme | P33261;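 active = activation factor of at least 2 at 5 µM in the primary screen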
Cav32 inh = inhibitors of human Cav3.2 T-type calcium channel. O95180. Cav3.2-expressing cells, Fluo-4 calcium fluorescence FDSS; stronger effect = lower value. B-score at 10 µM. hit rate 4% among 100,000;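 active = single-dose well whose peak fluorescence ratio is a statistical outlier from its plate by either plate-standardised score or position-corrected B-score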
CYP2C9 activ = activators of human CYP2C9 | AID 1024 | activation factor at 5 µM | recombinant CYP2C9, luciferin-H conversion, luminescence; stronger effect = higher value; factor 1 = untreated enzyme, 0 = blocked | hit rate 1.4% among 96,000;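 active = activation factor of 2 or more for CYP2C9 at a 5 µM dose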
CYP2C9 inhib = blocks human cytochrome P450 2C9; hit rate 20% among 96,000; CYP2C9 Supersomes, luciferin-H conversion, luminescence; AID 777; inhibition, % at 5 µM; P11712;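 active = blocking of liver enzyme CYP2C9 beyond about 50% at 5 µM, limit read from the data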
Rev-RRE block = disrupts HIV-1 Rev binding to RRE RNA | P05866 | Rev peptide-RRE RNA binding, FRET | inhibition, % at 8 µM | hit rate 0.79% among 97,000;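 active = inhibition above the screen-wide mean plus 3 SD, cut at about 35% in these data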
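Test system – labelled RRE RNA duplex and labelled Rev peptide · Signal – fluorescein-to-Cy5 FRET, 480 nm excitation · Evaluation – % inhibition of FRET ratio versus controls · Benchmarks – DMSO low control, neomycin B high control · Incubation – 5 min RNA-compound premix plus 15 min binding step, 25 °C · Medium – HEPES pH 7.5 salt buffer with EDTA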
CYP2C19 inh = human CYP2C19 inhibition; P33261; CYP2C19 Supersomes, luciferin-H EGE luminescence, 30 min; inhibition, % at 5 µM; hit rate 21% among 96,000; AID 778;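 active = CYP2C19 inhibition above a set limit at 5 µM in the primary screen, cut at about 50% in these data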
A number is an active result; . = inactive; / = not tested or not shown. Compounds with a hit are over-represented: about 27% of the library has one in this group of screens.

SMILES	CYP2C19 act	Cav32 inh	CYP2C9 activ	CYP2C9 inhib	Rev-RRE block	CYP2C19 inh
O=S(=O)(CCOc1ccccc1)c1nc2ccccc2[nH]1	.	.	.	.	.	73
CC(C)(C)C(=O)Nc1ccc(C(=O)NNC(=O)Cc2ccccc2)cc1	.	.	.	.	.	.
O=C(NNC(=O)c1ccco1)c1cccc([N+](=O)[O-])c1	.	.	.	.	.	.
O=C(CNC(=O)c1ccco1)OCN1C(=O)c2ccccc2C1=O	.	.	.	.	.	.
Cc1cc(NC(=O)CN2CCCC2c2nc3ccccc3s2)no1 (stereo unspecified)	.	.	.	.	/	.
COCC(=O)N(CCc1ccc(OC)c(OC)c1)Cc1nc2ccccc2c(=O)[nH]1	.	.	.	.	.	58
COc1ccc(CN(C(=O)CSc2nnc(-c3ccccc3C)o2)c2ccc(F)cc2)cc1	/	-4.7	/	/	.	/
C=CCn1c(=NC(=O)C2CCCCC2)sc2cc(NC(C)=O)ccc21	.	.	.	68	.	.
CCCCCCCCCCCCN1[C@@H](CC(C)=O)c2cc(F)ccc2S1(=O)=O	/	.	/	/	/	/
Cc1cccc(C)c1NC(=O)CSc1nc(-c2ccco2)cc(C(F)(F)F)n1	/	.	/	/	.	/
N#CC1=C(N)C(C#N)(C#N)C(c2cccnc2)C2CC(c3ccccc3)CC=C12 (stereo unspecified)	.	.	.	63.8	.	.
COc1ccc(C)cc1S(=O)(=O)Nc1cccc(SC)c1	.	.	.	.	.	.
CCN(C#N)c1nc(NC(C)C)nc(NC(C)C)n1	.	.	.	73	.	.
CCCCNC(=S)NNC(=O)c1csc(CC)c1	/	.	/	/	.	/
NS(=O)(=O)c1ccc(S(=O)(=O)NCCc2ccccc2)cc1	.	.	.	.	.	85
O=S(=O)(NCCSCc1c(Cl)cccc1Cl)c1ccc2c(c1)OCCO2	/	.	/	/	.	/
CN(C)c1ccc(CN(C)C2CCCCC2)cc1	.	.	.	.	.	93
Cc1cc(C)c(C#N)c(SCc2ccccc2)n1	/	.	/	/	.	/
CC(NC(=O)c1ccc(F)cc1)c1ccc2c(c1)CCCC2 (stereo unspecified)	.	-8.5	.	.	.	.
CCC(Sc1nc(C)cc(=O)[nH]1)C(=O)Nc1nc(-c2ccccc2)cs1 (stereo unspecified)	.	.	.	88.3	.	71.1
CCC1=C[C@H]2CN(C1)Cc1c([nH]c3ccccc13)[C@@](C(=O)OC)(c1cc3c(cc1OC)N(C)[C@H]1[C@@](O)(C(=O)OC)[C@H](OC(C)=O)[C@]4(CC)C=CCN5CC[C@]31[C@@H]54)C2	/	.	/	/	/	/
COc1cc2nc(SCc3c(C)noc3C)n(CCC3=CCCCC3)c(=O)c2cc1OC	.	.	.	74	.	.
Cc1ccc(CC(=O)NCC(C)C)cc1	.	.	.	.	.	79
CC(C)NC(=O)Cn1c(SCC(=O)N2c3ccccc3CC2C)nc2ccccc21 (stereo unspecified)	.	.	.	91	.	61
CN(C(=O)CN1C(=O)c2ccccc2S1(=O)=O)c1ccccc1C(=O)O	.	.	.	.	.	.
SMILES	CYP2C19 act	Cav32 inh	CYP2C9 activ	CYP2C9 inhib	Rev-RRE block	CYP2C19 inh
O=C(CCN1CCN(c2ccc(F)cc2)CC1)Nc1ccc(F)cc1	.	/	.	.	.	.
COc1c(S(=O)(=O)N2CCCC2)ccc(Cl)c1Cl	.	/	2.4	.	.	88
COc1ccc(OCCNC(=S)Nc2cccc3ccccc23)cc1	.	.	.	.	.	.
CCCNS(=O)(=O)c1ccc(OC)c(Cl)c1Cl	.	.	.	.	.	53
O=C(O)CCN1C(=O)/C(=C/c2ccc(-c3nc4ccccc4s3)o2)SC1=S	.	/	.	.	.	.
Cc1ccccc1CSCC(=O)c1c(N)n(C)c(=O)n(C)c1=O	.	.	.	57.8	.	99.0
COc1cccc(NS(=O)(=O)c2ccc3c(c2)n(C)c(=O)c(=O)n3C)c1	.	.	.	.	.	.
COc1ccc(Cl)cc1N1CC(c2nc3ccccc3[nH]2)CC1=O (stereo unspecified)	/	.	/	/	.	/
Cc1cccn2c(=O)c3cc(C(=O)NCCc4ccccc4)c(=N)n(CCCn4ccnc4)c3nc12	.	.	.	58	.	55
COC(=O)CSc1snnc1-c1ccc(F)cc1	.	.	.	.	.	66
Cc1ccc2nsnc2c1S(=O)(=O)NCc1cccnc1	.	.	.	.	.	.
